# KCNK3 inh: human KCNK3 channel inhibition, primary screen. actives 0.84% (n = 340,000). O14649. CHO-KCNK3 thallium flux, FluxOR fluorescence; stronger effect = lower value. B-score at 10 µM;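 active = B-score under library mean minus 4 SD, starting fluorescence ratio at most library mean plus 5 SD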;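 note: more negative B-score means stronger inhibition of thallium flux through KCNK3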
# KCNQ1 inh: human KCNQ1 channel inhibition | actives 1.3% (n = 310,000) | B-score at 10 µM | AID 2642 | CHO-K1 KCNQ1, FluxOR thallium flux fluorescence; stronger effect = higher value;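 active = compounds whose thallium flux B-score, printed positive for inhibition, exceeds three library SD while starting fluorescence stays within three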;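 note: channel opened by potassium depolarization with thallium stimulus after 20 min compound exposure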
# PHOSPHO1 inh: blocks human PHOSPHO1 phosphatase activity. Q8TCT1. recombinant PHOSPHO1, absorbance phosphatase assay. inhibition, % at 13.3 µM. actives 1.1% (n = 290,000). AID 1565; in the data active = inhibition above about 60%
# hERG rescue: hERG (human) protection from proarrhythmic block; Q12809; CHO-hERG, FluxOR thallium flux, dofetilide IC70 present; activation (rescue from dofetilide block), less the hit threshold, % at 10 µM; actives 0.51% (n = 310,000); AID 1511;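 active = activation above the mean of controls blocked by dofetilide plus 5 SD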;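 note: thallium influx through hERG after potassium depolarization seen as dye fluorescence rise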
# Target sequence (Q12809 whole entry, looked up): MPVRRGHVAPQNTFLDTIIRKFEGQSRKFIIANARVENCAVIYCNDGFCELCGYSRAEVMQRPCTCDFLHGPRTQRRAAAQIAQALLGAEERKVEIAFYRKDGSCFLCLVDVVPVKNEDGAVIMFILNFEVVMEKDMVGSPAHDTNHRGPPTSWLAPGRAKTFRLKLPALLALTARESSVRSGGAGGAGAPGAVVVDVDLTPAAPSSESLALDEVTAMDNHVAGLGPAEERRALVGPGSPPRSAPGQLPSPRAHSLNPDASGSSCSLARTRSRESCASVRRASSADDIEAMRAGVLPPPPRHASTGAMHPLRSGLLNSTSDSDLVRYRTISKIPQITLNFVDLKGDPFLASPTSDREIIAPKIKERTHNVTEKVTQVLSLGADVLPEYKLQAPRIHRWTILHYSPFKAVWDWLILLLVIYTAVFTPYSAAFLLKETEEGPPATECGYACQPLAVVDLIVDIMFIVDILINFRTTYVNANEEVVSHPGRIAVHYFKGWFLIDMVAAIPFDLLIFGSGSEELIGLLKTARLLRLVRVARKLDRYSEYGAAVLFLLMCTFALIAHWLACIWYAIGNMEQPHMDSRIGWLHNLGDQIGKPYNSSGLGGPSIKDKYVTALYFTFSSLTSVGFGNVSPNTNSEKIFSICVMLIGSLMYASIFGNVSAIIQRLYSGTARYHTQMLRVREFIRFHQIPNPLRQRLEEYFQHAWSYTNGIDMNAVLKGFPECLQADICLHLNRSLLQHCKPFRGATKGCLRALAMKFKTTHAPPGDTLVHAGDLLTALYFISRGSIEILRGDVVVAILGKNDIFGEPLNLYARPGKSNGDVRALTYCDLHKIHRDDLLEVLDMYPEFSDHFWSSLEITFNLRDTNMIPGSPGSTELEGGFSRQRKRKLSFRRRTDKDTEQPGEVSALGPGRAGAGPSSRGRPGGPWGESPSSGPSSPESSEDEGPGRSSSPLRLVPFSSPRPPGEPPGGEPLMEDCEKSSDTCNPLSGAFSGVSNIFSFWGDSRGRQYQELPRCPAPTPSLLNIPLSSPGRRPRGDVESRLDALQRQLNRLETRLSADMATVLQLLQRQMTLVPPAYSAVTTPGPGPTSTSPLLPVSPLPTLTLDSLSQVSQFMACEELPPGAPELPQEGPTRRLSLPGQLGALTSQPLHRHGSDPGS
# KCNK9 block: blocks the human KCNK9 two-pore domain potassium channel. actives 1.2% (n = 310,000). B-score at 10 µM. HEK293 KCNK9, FluxOR thallium flux fluorescence; stronger effect = lower value;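 active = ratio B-score over 3 SD below the library mean, with starting fluorescence within 5 SD of its mean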;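 note: negative B-score means less thallium flux so channel inhibition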
# KCNQ1 pot: potentiates or activates the human KCNQ1 potassium channel. P51787. CHO-K1 KCNQ1, thallium flux FluxOR fluorescence; stronger effect = higher value. B-score at 10 µM. actives 0.35% (n = 310,000). AID 2648;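 active = fluorescence ratio B-score, a plate-corrected score, at least three library SD, with initial intensity B-score within 5 SD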
#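 Medium – assay buffer, equal DMSO in all wells · Material – CHO-K1 cell line with stable KCNQ1 potassium channel expression · Signal – kinetic FluxOR thallium fluorescence, 10-s 1-Hz baseline, 110-s post-stimulus read · Compound – single concentration per compound, DMSO matched to controls · Schedule – 37 °C overnight plating, 90-min dark dye load, 20-min compound pretreatment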
# KCNQ1 block val: confirmation of human KCNQ1 potassium channel inhibitors. shares compounds with KCNQ1 inh. KCNQ1 cell line, FluxOR thallium flux fluorescence. inhibition, % at 10 µM. actives 93% (n = 1,600). AID 588353;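 active = primary screen active, with duplicate mean exceeding buffer control mean plus 3 SD of buffer wells, cut at about 28% in these data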
# CHO KCNQ1 ctr: activity in parental CHO cells lacking KCNQ1 | shares compounds with KCNQ1 inh | parental CHO-K1, FluxOR thallium flux fluorescence ratio; stronger effect = lower value; zero means no signal rise above baseline | fluorescence ratio (Tl flux) at 10 µM | actives 21% (n = 1,600);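 active = mean of duplicate thallium-flux fluorescence ratios in parental host cells more than 5 SD below the buffer control mean, cut at about 0.38 in these data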;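 note: ratio is peak minus minimum fluorescence divided by baseline fluorescence; actives read low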
# KCNQ1 APC inh: human KCNQ1 inhibition validated by electrophysiology | actives 20% (n = 490) | shares compounds with KCNQ1 inh | AID 624120 | calls only at 10 µM | KCNQ1-CHO cells, automated patch clamp current;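 active = KCNQ1 current drop exceeding 3 SD of negative control wells, seen in both duplicate runs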;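 note: steady state current during a 2 s step from -80 to +40 mV; negative values mean current inhibition and positive values mean potentiation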
# KCNQ2 spec: rat KCNQ2 inhibition in KCNQ1 inhibitor specificity screen; shares compounds with KCNQ1 inh; KCNQ2 cells, FluxOR thallium flux fluorescence; inhibition, % at 10 µM; actives 71% (n = 1,600); AID 651746;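 active = mean percent inhibition of the KCNQ2 thallium signal more than 5 SD above the buffer-only control wells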;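 note: KCNQ2 expressed in CHO cells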
# KCNQ1-KCNE1 inh: selectivity of KCNQ1 inhibitors: inhibition of human KCNQ1/KCNE1 channel; actives 77% (n = 1,600); shares compounds with KCNQ1 inh; inhibition, % at 10 µM; KCNQ1/KCNE1 cells, FluxOR thallium flux fluorescence;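 active = mean percent inhibition of duplicate wells above the buffer-only control mean plus 3 SD of those controls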
# Numbers stand for hits; – = inactive; · = not tested or not shown; + = active, no number. In the library only some 4% were active in any assay of this set; here they are far more common.
SMILES,KCNK3 inh,KCNQ1 inh,PHOSPHO1 inh,hERG rescue,KCNK9 block,KCNQ1 pot,KCNQ1 block val,CHO KCNQ1 ctr,KCNQ2 spec,KCNQ1-KCNE1 inh,others
COc1cccc(-c2sc3ccc(OC)cc3c2C#CC(C)(C)O)c1,–,·,·,·,·,·,·,·,·,·,
S=C(Nc1cccc(Cl)c1)NC1CCCCC1,–,8,–,–,–,–,49.5,–,59.7%,61.5%,
O=C(NC1CCCCC1)C(c1cccnc1)N(C(=O)c1ccc(Cl)nc1)C1CCCCC1 (stereo unspecified),–,22,–,–,–,–,–,–,–,–,
O=C(Nc1ccc(Br)cc1)Nc1ccccc1F,–,7,–,–,–,–,51.5,–,–,–,
Cc1csc2c(N3CCN(C(=S)Nc4ccc(C(F)(F)F)cc4)CC3)ncnc12,–,12,–,–,–,–,82,–,–,178%,
O=C(Nc1ccc2ccccc2c1)C(c1ccccc1)C1CCCC1 (stereo unspecified),–,15,–,–,-7.5,–,138,0.31,123%,167%,
Cc1cccc2c1Sc1ccc(Cl)cc1CC2N1CCNCC1 (stereo unspecified),-12,9,·,–,–,–,123,0.3,116%,166%,
S=C(NCCc1ccc(Cl)cc1)NCc1ccccc1,–,10,–,–,–,–,63.0,–,74.0%,72.5%,
COc1cc(C)nc(N(Cc2ccccc2)S(=O)(=O)c2ccc(C)cc2)n1,–,7,–,–,–,–,70.5,–,100.7%,76.0%,
COc1ccccc1Nc1nn2c(=O)c3ccc(C(=O)NCc4cccnc4)cc3nc2s1,–,–,–,–,–,–,·,·,·,·,
CCOc1ccccc1N(CC(=O)NC1CCCCC1)C(=O)CCC(=O)Nc1cc(C)ccn1,–,–,–,–,–,–,·,·,·,·,
Cc1cc(C)c(-c2cc(NC(=O)COC(=O)c3ccc(CO)cc3)n(-c3ccccc3)n2)cc1C,–,–,–,–,–,–,·,·,·,·,
COCCCNC(c1ccccc1)c1ccncc1 (stereo unspecified),–,–,–,–,–,–,·,·,·,·,
Cc1ccc(C(=O)OCC(=O)c2c[nH]c3ccccc23)cc1,–,–,–,–,–,–,·,·,·,·,
Cc1ccc2nc(SCC(=O)Nc3cc(C(C)(C)C)nn3-c3ccccc3)[nH]c2c1,–,8,–,–,–,–,95.5,–,111.0%,141.0%,KCNQ1 APC inh=+
Cc1csc2ncnc(N3CCN(C(=S)Nc4ccc(C(F)(F)F)cc4)CC3)c12,–,10,–,–,–,–,112,–,74%,94%,KCNQ1 APC inh=–
COc1ccccc1NS(=O)(=O)c1cc(NC(=O)c2cccs2)ccc1N1CCCCC1,–,–,–,–,–,–,·,·,·,·,
CC12CC3(C)CC(C)(C1)CC(C(=O)NC(=S)N1CCOCC1)(C2)C3,–,8,–,–,–,–,53.0,–,–,44.0%,
COc1ccc(-c2csc3nc(C)nc(N4CCCCC4)c23)cc1OC,–,6,–,–,–,–,54.5,–,100.3%,87.0%,
Cc1cccc(C)c1OCc1cc(C(=O)N2CCC(c3ccccc3)CC2)no1,–,9,–,–,–,–,119.0,–,110.3%,168.0%,KCNQ1 APC inh=–
COc1ccc(NC(=O)C23CC4CC(C2)CC(n2cnc(Br)n2)(C4)C3)cc1OC,–,–,–,–,–,–,·,·,·,·,
CCOc1ccc(NC(=O)Nc2nc(SCC)ns2)cc1,–,10,·,–,–,–,80.0,–,–,35.5%,
Cc1cccc(NC(=S)NCCSc2ccc(Cl)cc2)c1,–,8,–,–,–,–,82,–,60%,96%,
CC(NC(=O)CNC(=O)C1CCCCC1)c1cccc(Cl)c1 (stereo unspecified),–,–,–,–,–,–,·,·,·,·,
O=C(COS(=O)c1ccccc1)Nc1cc(Cl)ccc1N1CCOCC1 (stereo unspecified),–,–,–,–,–,–,·,·,·,·,
SMILES,KCNK3 inh,KCNQ1 inh,PHOSPHO1 inh,hERG rescue,KCNK9 block,KCNQ1 pot,KCNQ1 block val,CHO KCNQ1 ctr,KCNQ2 spec,KCNQ1-KCNE1 inh,others
CCCCN1C(=O)/C(=C2\SC(N3CCOCC3)=NC2=O)c2ccccc21,–,–,–,–,–,–,·,·,·,·,
O=C1C2CCCN2C(=O)N1CCCN1CCN(c2cccc(Br)c2)CC1 (stereo unspecified),–,–,–,–,–,–,·,·,·,·,
COc1ccc(NC(=O)c2oc3ccccc3c2CSC)cn1,–,–,–,–,–,–,·,·,·,·,
COc1ccccc1-c1cnn2c(NCCc3ccccc3)cc(C)nc12,–,7,–,–,–,–,66.5,–,75.0%,119.0%,
CC(=O)[C@@]1(O)C(C)CC2C3C=C(C)C4=Cc5c(cnn5-c5ccccc5)C[C@]4(C)C3C(O)C[C@@]21C (stereo partly specified),–,7,–,–,–,–,102,0.36,–,115%,
CCOC(=O)CN1C(=O)N[C@@H](c2cccc(C(F)(F)F)c2)[C@@H](C(=O)OC)[C@H]1C,–,–,·,–,–,–,·,·,·,·,
O=C(Nc1ccc(N2CCN(C(=O)c3ccco3)CC2)c(Cl)c1)c1cc2ccccc2o1,–,6,–,–,–,–,78.5,–,108.3%,142.0%,
Cc1ccc(-c2nn(-c3ccccc3Cl)cc2C(=O)NCC2CCCO2)cc1 (stereo unspecified),–,–,·,–,–,–,·,·,·,·,
Cc1ccc(O)c(C(CC(=O)NCc2ccco2)c2ccccc2)c1 (stereo unspecified),–,–,–,–,–,–,·,·,·,·,
O=C(CSc1nc2nc3c(cc2c(=O)n1-c1ccccc1)CCCC3)Nc1ccccc1,–,–,–,–,–,–,·,·,·,·,
COc1ccc(CCN2CC(C(=O)NCc3cc(C)on3)CCC2=O)cc1 (stereo unspecified),–,–,–,–,–,–,·,·,·,·,
O=C(O)c1cc(NS(=O)(=O)c2cccc3ccccc23)ccc1O,–,–,–,–,–,–,·,·,·,·,
Cc1ccc(C2(CCNS(=O)(=O)c3ccc(C)cc3)CCOC(C(C)C)C2)cc1 (stereo unspecified),–,8,–,–,–,–,94,–,83%,98%,KCNQ1 APC inh=–
Fc1ccccc1CN1CCCN(C(=S)Nc2cccc(Cl)c2)C1,–,7,–,–,–,–,47.0,–,72.7%,–,
Clc1ccc(-c2nc(N3CCCCC3)nc3ccccc23)cc1,–,8,–,–,–,–,132.5,–,85.0%,197.0%,KCNQ1 APC inh=+
O=C1c2oc3ccc(Cl)cc3c(=O)c2C(c2ccco2)N1CCN1CCOCC1 (stereo unspecified),–,–,–,–,–,–,·,·,·,·,
O=S(=O)(Nc1c(O)ccc2ccccc12)c1cccc2ccccc12,–,11,·,–,–,–,32,–,–,90%,

# Screening data: PubChem BioAssay, several laboratories
